This passage reports Activity results from ChEMBL document CHEMBL5357046, “Sirtuin 1-activating derivatives belonging to the anilinopyridine class displaying in vivo cardioprotective activities” (2024).

Test [1] deals with T1, NAD-dependent protein deacetylase sirtuin-1 (Homo sapiens) (UniProt Q96EB6).
T1 sequence (whole entry): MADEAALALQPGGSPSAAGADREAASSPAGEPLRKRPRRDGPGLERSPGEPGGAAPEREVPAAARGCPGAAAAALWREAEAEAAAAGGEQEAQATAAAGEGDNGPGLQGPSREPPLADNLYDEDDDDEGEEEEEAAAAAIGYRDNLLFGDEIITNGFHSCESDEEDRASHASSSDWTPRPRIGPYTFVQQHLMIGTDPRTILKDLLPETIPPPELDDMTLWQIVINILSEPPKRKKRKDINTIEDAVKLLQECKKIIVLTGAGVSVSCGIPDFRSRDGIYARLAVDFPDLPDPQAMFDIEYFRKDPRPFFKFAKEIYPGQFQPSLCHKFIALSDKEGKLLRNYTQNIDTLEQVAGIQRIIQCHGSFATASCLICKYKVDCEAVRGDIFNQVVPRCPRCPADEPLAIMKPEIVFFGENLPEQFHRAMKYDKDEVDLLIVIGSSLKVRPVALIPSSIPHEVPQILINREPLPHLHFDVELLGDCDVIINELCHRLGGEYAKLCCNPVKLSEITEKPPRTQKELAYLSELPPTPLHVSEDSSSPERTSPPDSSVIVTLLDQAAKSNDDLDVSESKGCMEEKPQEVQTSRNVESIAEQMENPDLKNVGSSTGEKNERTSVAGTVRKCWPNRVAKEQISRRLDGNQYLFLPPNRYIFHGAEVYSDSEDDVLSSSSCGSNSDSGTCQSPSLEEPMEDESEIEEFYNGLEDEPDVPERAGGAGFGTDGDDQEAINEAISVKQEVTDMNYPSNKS
Description: Activation of human recombinant SIRT1 at 3 uM by fluorescence based spectrofluorometer analysis.

The target of test [2] is T1, NAD-dependent protein deacetylase sirtuin-1 (Homo sapiens). The test can be described thus: Activation of human recombinant SIRT1 by fluorescence based spectrofluorometer analysis. The settings on record: filed as activator, dose 3-100 µM.
Test [3] shares this target. The test can be described thus: Activation of human recombinant SIRT1 at 3 to 100 uM by fluorescence based spectrofluorometer analysis. Particulars: filed as activator, dose 3-100 µM.
The subject of test [4] is Rattus norvegicus. The test can be described thus: Cardioprotective activity against acute myocardial infarction Wistar rat model assessed as reduction in percentage of ischemic area to total area of left ventricle at 10 mg/kg, ip by ECG analysis. Type of test: functional. Set-up: scale not given: the % may be the effect or the level left. The procedure, abridged:
(§1)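 Adult male Wistar rats (350–450 g) dosed i.p. 2 h before surgery (vehicle DMSO 1 ml kg⁻¹), then anaesthetized with thiopental (70 mg kg⁻¹ i.p.). LAD occluded 30 min (ST elevation on ECG, cyanosis) then reperfused 120 min. Hearts washed on Langendorff, LV sliced and stained with TTC 1% at 37 °C for 20 min; infarct area/LV area by planimetry. n = 5 per group.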

The test system of test [5] is Rattus norvegicus. The test can be described thus: Cardioprotective activity against acute myocardial infarction Wistar rat model assessed as reduction in percentage of ischemic area to total area of left ventricle at 0.1 mg/kg, ip by ECG analysis. Type of test: functional. More on the design: scale not given: the % may be the effect or the level left. The method in brief:
as §1

Molecules are shown by their SMILES. Activity calls are given as the source filed them. The calls are words filed in the database; no cut-off is given here.

Consider `Oc1cccc(Nc2ccnc(-c3cccc(O)c3)c2)c1`, for which, in test [1], the result was inactive. Besides, the Activity result in test [2] is “Dose-Dependent Effect”.

Regarding `Oc1cccc(Nc2cc(-c3cccc(O)c3)ccn2)c1`, in test [3], the outcome was Active.

Turning to `Oc1ccc(/C=C/c2cc(O)cc(O)c2)cc1` [RESVERATROL], the Activity in the test with Rattus norvegicus [4] is reported as 30%.

As for `Oc1cccc(Nc2cccc(-c3cccc(O)c3)n2)c1`, the Activity entry in test [2] was “Dose-Dependent Effect”. Moreover, in test [3], the outcome was Active.

For `Oc1ccc(-c2cccc(Nc3cccc(O)c3)n2)cc1`, the Activity result was “Dose-Dependent Effect” in test [2] and 6% in the test with Rattus norvegicus [4]. In test [3], the result was Active.

In the case of `Oc1ccc(Nc2cccc(-c3ccc(O)cc3)n2)cc1`, the Activity in the test with Rattus norvegicus [5] was 28%; in test [2] it was “Dose-Dependent Effect”. Besides, the result in test [3] was Active.

On to `Oc1ccc(Nc2cccc(-c3cccc(O)c3)n2)cc1`, for which the Activity result in test [2] is “Dose-Dependent Effect”. In test [3], the outcome was Active.
